The source made the active and inactive calls. No cut-off for these calls is given here. Where a SMILES comes first, the peptide text is derived from it. [ ]: non-standard residue; d: D form. Oic = O=C(O)[C@@H]1C[C@@H]2CCCC[C@@H]2N1; d2Nal = N[C@H](Cc1ccc2ccccc2c1)C(=O)O; Hyp = O=C(O)[C@@H]1C[C@@H](O)CN1; dTic = O=C(O)[C@H]1Cc2ccccc2CN1; 2Thi = N[C@@H](Cc1cccs1)C(=O)O

Common to all, as to assay type: functional, tissue-based
The target in one assay is T1, B1 bradykinin receptor (Rattus norvegicus, UniProt P97583).
T1 sequence (P97583 whole entry): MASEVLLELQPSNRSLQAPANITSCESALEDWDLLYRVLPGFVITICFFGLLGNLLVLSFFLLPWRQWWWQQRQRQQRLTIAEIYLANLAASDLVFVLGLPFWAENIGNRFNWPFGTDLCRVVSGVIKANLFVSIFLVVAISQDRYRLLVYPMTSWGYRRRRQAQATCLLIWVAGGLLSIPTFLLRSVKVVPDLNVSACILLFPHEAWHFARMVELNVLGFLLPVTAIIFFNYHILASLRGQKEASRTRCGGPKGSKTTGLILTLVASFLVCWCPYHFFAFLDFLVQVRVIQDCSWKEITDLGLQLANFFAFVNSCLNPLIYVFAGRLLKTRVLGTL
Briefly: Antagonistic activity against Bradykinin receptor B1 of rat ileum longitudinal smooth muscle. The note with it: for Kb: read-out: pA2 (converted). The essentials: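 Rat ileum longitudinal muscle-myenteric plexus strips in oxygenated (95% O2/5% CO2) Krebs with indomethacin, guanethidine (3 μM each), chlorpheniramine, atropine (1 μM each). Cumulative desArg9-BK curves with thiorphan, bestatin, captopril (1 μM each); antagonist given 15 min before repeat curve at 1–10 μM. Contraction read-out; pA2 (dose ratio 2), mean ± SE of 4–15 experiments.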

The target of a further assay is T2, B2 bradykinin receptor (Cavia porcellus, UniProt O70526).
T2 sequence (O70526 whole entry): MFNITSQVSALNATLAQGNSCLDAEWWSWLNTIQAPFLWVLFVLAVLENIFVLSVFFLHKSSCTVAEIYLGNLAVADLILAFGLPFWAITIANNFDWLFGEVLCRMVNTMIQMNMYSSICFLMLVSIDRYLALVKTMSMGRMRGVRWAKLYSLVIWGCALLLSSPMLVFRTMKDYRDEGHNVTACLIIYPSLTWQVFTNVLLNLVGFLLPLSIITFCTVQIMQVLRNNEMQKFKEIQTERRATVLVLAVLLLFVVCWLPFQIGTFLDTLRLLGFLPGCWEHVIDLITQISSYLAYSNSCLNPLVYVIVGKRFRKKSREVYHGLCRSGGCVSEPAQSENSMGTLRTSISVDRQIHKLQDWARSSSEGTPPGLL
Put plainly: (§1) Antagonistic activity against Bradykinin receptor B2 of guinea pig ileum longitudinal smooth muscle. The note with it: for Kb: read-out: pA2 (converted). An outline of the steps:
(§2)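 Guinea pig ileum longitudinal muscle-myenteric plexus strips in oxygenated (95% O2/5% CO2) Krebs with indomethacin, guanethidine (3 μM each), chlorpheniramine, atropine (1 μM each). Cumulative BK curves with thiorphan, bestatin, captopril (1 μM each); antagonist given 15 min before repeat curve at 1–10 μM. Contraction read-out; pA2 (dose ratio 2), mean ± SE of 4–15 experiments.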

In assay [1] the target is T3, B2 bradykinin receptor (Cavia porcellus) (UniProt O70526).
T3 sequence (whole entry): T2 sequence (O70526 whole entry)
Described as §1. The essentials: as §2

In the case of `NC(N)=NCCC[C@@H](N)C(=O)N[C@@H](CCCN=C(N)N)C(=O)NCCCCCCCCCCCC(=O)N[C@@H](CO)C(=O)N1Cc2ccccc2C[C@@H]1C(=O)N1[C@H](C(=O)O)C[C@@H]2CCCC[C@@H]21`, the results for the Kb on B1 bradykinin receptor and at B2 bradykinin receptor were 100 nM and 3980 nM, respectively.

With `NC(N)=NCCC[C@@H](N)C(=O)N[C@@H](CCCN=C(N)N)C(=O)NCCC(=O)NC1(C(=O)NCCC(=O)N[C@@H](CO)C(=O)N2Cc3ccccc3C[C@@H]2C(=O)N2[C@H](C(=O)O)C[C@@H]3CCCC[C@@H]32)CCCCCC1`, at B1 bradykinin receptor, the Kb is 2510 nM. The pA2 – broadly, the negative logarithm of the molar antagonist concentration that doubles the agonist concentration needed for the same response – in assay [1] is “inactive”.

`CC[C@H](C)[C@H](NC(=O)[C@@H](Cc1ccc2ccccc2c1)NC(=O)[C@H](CO)NC(=O)[C@H](Cc1ccccc1)NC(=O)CNC(=O)[C@@H]1CCCN1C(=O)[C@@H]1CCCN1C(=O)[C@H](CCCN=C(N)N)NC(=O)[C@H](CCCCN)NC(C)=O)C(=O)O` (Ac-KRPPGFS[d2Nal]I-OH): the Kb on B1 bradykinin receptor was 63.1 nM; on B2 bradykinin receptor it was 1000 nM.

Regarding `NC(N)=NCCC[C@@H](N)C(=O)N[C@@H](CCCN=C(N)N)C(=O)NCCCC(=O)NC1(C(=O)NCCCC(=O)N[C@@H](CO)C(=O)N2Cc3ccccc3C[C@@H]2C(=O)N2[C@H](C(=O)O)C[C@@H]3CCCC[C@@H]32)CCCCCC1`, the results for the Kb at B1 bradykinin receptor and at B2 bradykinin receptor were 2000 nM and greater than 10000 nM, respectively.

As for `NC(N)=NCCC[C@@H](N)C(=O)N[C@@H](CCCN=C(N)N)C(=O)NCC(=O)NC1(C(=O)NCC(=O)N[C@@H](CO)C(=O)N2Cc3ccccc3C[C@@H]2C(=O)N2[C@H](C(=O)O)C[C@@H]3CCCC[C@@H]32)CCCCCC1`, the Kb at B1 bradykinin receptor is 6310 nM. Moreover, the pA2 entry in assay [1] was “inactive”.

For the compound `NC(N)=NCCC[C@@H](N)C(=O)N[C@@H](CCCN=C(N)N)C(=O)NCCCCCCCCCCC(=O)N[C@@H](CO)C(=O)N[C@@H](C(=O)N1[C@H](C(=O)N[C@@H](CCCN=C(N)N)C(=O)O)C[C@@H]2CCCC[C@@H]21)C1Cc2ccccc2C1`, the Kb at B1 bradykinin receptor was 10000 nM; at B2 bradykinin receptor, 794 nM.

Take `CC[C@H](C)[C@H](NC(=O)[C@@H](Cc1ccc2ccccc2c1)NC(=O)[C@H](CO)NC(=O)CCCCCCCCCCNC(=O)[C@H](CCCN=C(N)N)NC(=O)[C@H](CCCCN)NC(C)=O)C(=O)O`: the Kb on B1 bradykinin receptor is 100 nM; at B2 bradykinin receptor, 1260 nM.

With `NCCCC[C@H](NC(=O)[C@@H](N)CCCCN)C(=O)N[C@@H](CCCN=C(N)N)C(=O)NCCCCCCCCCCC(=O)N[C@@H](CO)C(=O)N1Cc2ccccc2C[C@@H]1C(=O)N1[C@H](C(=O)O)C[C@@H]2CCCC[C@@H]21`, the Kb on B1 bradykinin receptor was 794 nM. The pA2 result in assay [1] is “inactive”.

For the compound `NC(N)=NCCC[C@@H](N)C(=O)N[C@@H](CCCN=C(N)N)C(=O)N1CCC[C@H]1C(=O)N1C[C@H](O)C[C@H]1C(=O)NCC(=O)N[C@H](C(=O)N[C@@H](CO)C(=O)N[C@@H](C(=O)N1[C@H](C(=O)N[C@@H](CCCN=C(N)N)C(=O)O)C[C@@H]2CCCC[C@@H]21)C1Cc2ccccc2C1)C1Cc2ccccc2C1`, the Kb is 20 nM at B1 bradykinin receptor and 6.31 nM at B2 bradykinin receptor.

For the compound `NC(N)=NCCC[C@@H](N)C(=O)N[C@@H](CCCN=C(N)N)C(=O)NCCCCCCCC(=O)N[C@@H](CO)C(=O)N1Cc2ccccc2C[C@@H]1C(=O)N1[C@H](C(=O)O)C[C@@H]2CCCC[C@@H]21`, the Kb on B1 bradykinin receptor was 3980 nM. For the same compound, the pA2 entry in assay [1] is “inactive”.

With `NC(N)=NCCC[C@@H](N)C(=O)N[C@@H](CCCN=C(N)N)C(=O)NC1(C(=O)N[C@@H](CO)C(=O)N2Cc3ccccc3C[C@@H]2C(=O)N2[C@H](C(=O)O)C[C@@H]3CCCC[C@@H]32)CCCCC1`, the Kb at B1 bradykinin receptor is 10000 nM. For the same compound, in assay [1], the pA2 entry was “inactive”.

Take `NC(N)=NCCC[C@@H](N)C(=O)N[C@@H](CCCN=C(N)N)C(=O)NCCCCCCCCCCC(=O)N[C@@H](CO)C(=O)N1Cc2ccccc2C[C@@H]1C(=O)N1[C@H](C(=O)O)C[C@@H]2CCCC[C@@H]21`: the Kb on B1 bradykinin receptor is 79.4 nM. Moreover, in assay [1], the pA2 entry was “inactive”.

Regarding `CC(=O)N[C@@H](CCCCN)C(=O)N[C@@H](CCCN=C(N)N)C(=O)NCCCCCCCCCCC(=O)N[C@@H](CO)C(=O)N1Cc2ccccc2C[C@@H]1C(=O)N1[C@H](C(=O)O)C[C@@H]2CCCC[C@@H]21`, the Kb at B1 bradykinin receptor is 251 nM. Also, the pA2 entry in assay [1] was “inactive”.

For the compound `N=C(N)NCCC[C@@H](N)C(=O)N[C@@H](CCCNC(=N)N)C(=O)N1CCC[C@H]1C(=O)N1C[C@H](O)C[C@H]1C(=O)NCC(=O)N[C@@H](Cc1cccs1)C(=O)N[C@@H](CO)C(=O)N1Cc2ccccc2C[C@@H]1C(=O)N1[C@H](C(=O)O)C[C@@H]2CCCC[C@@H]21` (H-[dR]RP[Hyp]G[2Thi]S[dTic][Oic]-OH), the Kb on B1 bradykinin receptor is 158 nM; on B2 bradykinin receptor, 2000 nM.

`NC(N)=NCCC[C@@H](N)C(=O)N[C@@H](CCCN=C(N)N)C(=O)NC1(C(=O)N[C@@H](CO)C(=O)N2Cc3ccccc3C[C@@H]2C(=O)N2[C@H](C(=O)O)C[C@@H]3CCCC[C@@H]32)CCCCCC1`: the Kb on B1 bradykinin receptor is 1260 nM. In addition, in assay [1], the pA2 entry is “inactive”.

As to `NCCCC[C@H](NC(=O)[C@@H](N)CCCCN)C(=O)N[C@@H](CCCN=C(N)N)C(=O)N1CCC[C@H]1C(=O)N1C[C@H](O)C[C@H]1C(=O)NCC(=O)N[C@H](C(=O)N[C@@H](CO)C(=O)N[C@@H](C(=O)N1[C@H](C(=O)O)C[C@@H]2CCCC[C@@H]21)C1Cc2ccccc2C1)C1Cc2ccccc2C1`, the Kb on B1 bradykinin receptor is 7.94 nM; on B2 bradykinin receptor it was 3160 nM.

For `NC(N)=NCCC[C@@H](N)C(=O)N[C@@H](CCCN=C(N)N)C(=O)NCCCCCCCCCCC(=O)N[C@@H](CO)C(=O)N[C@@H](C(=O)N1[C@@H](C(=O)O)C[C@H]2CCCC[C@H]21)C1Cc2ccccc2C1`, the values for the pA2 at B1 bradykinin receptor and at B2 bradykinin receptor were 6.3 and 6, respectively.

In the case of `NC(N)=NCCC[C@@H](N)C(=O)N[C@@H](CCCN=C(N)N)C(=O)NC1(C(=O)N[C@@H](CO)C(=O)N2Cc3ccccc3C[C@@H]2C(=O)N2[C@H](C(=O)O)C[C@@H]3CCCC[C@@H]32)CCCCCCC1`, the values for the Kb at B1 bradykinin receptor and at B2 bradykinin receptor were 3160 nM and greater than 10000 nM, respectively.

For the compound `NC(N)=NCCC[C@@H](N)C(=O)N[C@@H](CCCN=C(N)N)C(=O)NC1(C(=O)N[C@@H](CO)C(=O)N2Cc3ccccc3C[C@@H]2C(=O)N2[C@H](C(=O)O)C[C@@H]3CCCC[C@@H]32)CCCCCCCC1`, the Kb at B1 bradykinin receptor was 6310 nM. Further, the pA2 entry in assay [1] was “inactive”.

For the compound `NCCCC[C@H](NC(=O)[C@@H](N)CCCCN)C(=O)N[C@@H](CCCN=C(N)N)C(=O)NCCCCCCCCCCC(=O)N[C@@H](CO)C(=O)N[C@@H](C(=O)N1[C@@H](C(=O)O)C[C@@H]2CCCC[C@@H]21)C1Cc2ccccc2C1`, the pA2 at B1 bradykinin receptor is reported as 6.3; on B2 bradykinin receptor, 5.5.

For the compound `NCCCCC(N)C(=O)N[C@@H](CCCN=C(N)N)C(=O)NCCCCCCCCCCC(=O)N[C@@H](CO)C(=O)N1Cc2ccccc2C[C@@H]1C(=O)N1[C@H](C(=O)O)C[C@@H]2CCCC[C@@H]21` (stereo in doubt), the Kb at B1 bradykinin receptor is 1000 nM. Also, in assay [1], the pA2 entry is “inactive”.

As for `NC(N)=NCCC[C@@H](N)C(=O)N[C@@H](CCCN=C(N)N)C(=O)NCCCCCC(=O)N[C@@H](CO)C(=O)N1Cc2ccccc2C[C@@H]1C(=O)N1[C@H](C(=O)O)C[C@@H]2CCCC[C@@H]21`, the Kb on B1 bradykinin receptor was 2000 nM. In assay [1], the pA2 result is “inactive”.

(Values after ChEMBL document CHEMBL1132566, “A new class of pseudopeptide antagonists of the kinin B1 receptor containing alkyl spacers” (J Med Chem, 1999).)
